Published values collected from several papers.
Protocols differ between the studies behind these lines.
Target: Calcium/calmodulin-dependent protein kinase type 1D (CAMK1D, Homo sapiens, UniProt Q8IU85)

| Structure (SMILES) | test | conditions | remaining binding |
| --- | --- | --- | --- |
| CC1CCCN1c1nccc(-c2cnn3ncccc23)n1 (stereo not shown) | binding | 1 µM | 100% |
| O=C(NS(=O)(=O)c1ccc(NCC2CCOCC2)c([N+](=O)[O-])c1)c1ccc(N2CCN(Cc3ccc(C(F)(F)F)cc3-c3ccc(Cl)cc3)CC2)cc1Oc1cnc2[nH]ccc2c1 | cell-free assay, competition with immobilised ligand | 1 µM | 92% |
| Cc1cnc(Nc2ccc(C(=O)N3CCC(N4CCCC4)CC3)cc2)nc1-c1cc2ccccc2s1 | binding, competition with immobilised ligand | 1 µM | 8.3% |
| CN([C@@H]1CCc2c(CC(=O)O)c3cc(S(C)(=O)=O)ccc3n2C1)S(=O)(=O)c1ccc(F)cc1 | cell-free assay, competition with immobilised ligand | 1 µM | 99% |
| O=C(Nc1c[nH]nc1C(=O)NC1CCNCC1)c1cc(F)cc(F)c1 | binding, competition with immobilised ligand | 1 µM | 100% |
| N[C@@H]1CCN(c2nccc(-c3cnn4ncccc34)n2)C1 | binding | 1 µM | 100% |
| CNC(=O)[C@@H]1CC[C@@H](n2c(-c3ccc4cnccc4c3)nc3ccc(C(=O)NCc4cccc(C(N)=O)c4)cc32)C1 | binding, competition with immobilised ligand | 1 µM | 100% |
| O=C(O)[C@H]1[C@H](Cn2nnc3ccccc3c2=O)CC[C@@H]1C(=O)c1ccc(OCCC2CCOCC2)cc1 | cell-free assay, competition with immobilised ligand | 1 µM | 96% |
| O=C(NCCCN1CCOCC1)c1ccc(Nc2ncc(Cl)c(-c3ccc(Cl)s3)n2)cc1 | binding, competition with immobilised ligand | 1 µM | 44% |
| CCc1ccccc1C(=O)Nc1n[nH]c2c(C)c(F)c(C3C(C#N)=C(C)N(C)C(C)=C3C#N)cc12 | cell-free assay, competition with immobilised ligand | 1 µM | 87% |
| C[C@H]1CCN(c2nccc(-c3cnn4ncccc34)n2)C1 | binding | 1 µM | 95% |
| C=CC(=O)N1CCC(C(=O)NCC(=O)N2CCN(c3nc(-c4cnc(N)nc4C(F)F)nc(N4CCOCC4)n3)CC2)CC1 | binding, competition with immobilised ligand | 1 µM | 100% |
| COc1cnc(Nc2cccc(S(N)(=O)=O)c2)nc1N1CCN(c2ccccc2)C(=O)C1 | binding, competition with immobilised ligand | 1 µM | 99% |
| C[C@@H](c1ccc(-n2cnc3c(N)ncnc32)cc1)N1CCc2nn(C)c(Cc3ccccc3)c2C1=O | binding, competition with immobilised ligand | 0.1 µM | 95% |
| O=C(c1ccc(Nc2ncc(Cl)c(-c3cc4ccccc4s3)n2)cc1)N1CCC(N2CCCC2)CC1 | binding, competition with immobilised ligand | 1 µM | 29% |
| FC(F)(F)Oc1cccc(-c2cnc3ccc(-c4ccncc4)nn23)c1 | cell-free assay, competition with immobilised ligand | 5 µM | 67% |
| F[C@@H]1CCN(c2nccc(-c3cnn4ncccc34)n2)C1 | binding | 1 µM | 100% |
| CCN1CCN(Cc2ccc(C(=O)Nc3ccc(C)c(Oc4ccc5c(c4)CC(=O)N5)c3)cc2C(F)(F)F)CC1 | binding, competition with immobilised ligand | 1 µM | 52% |
| Cc1cnn2ncc(-c3ccnc(N(C)C)n3)c2c1 | binding | 1 µM | 100% |
| O=S(=O)(NC1CCC(c2cc(F)ccc2F)(S(=O)(=O)c2ccc(Cl)cc2)CC1)C(F)(F)F (stereo not shown) | cell-free assay, competition with immobilised ligand | 1 µM | 79% |
| CN(C)c1nccc(-c2cnc3ncccn23)n1 | binding | 1 µM | 80% |
| O=C(N[C@H]1CCCCC/C=C\C2C[C@@]2(C(=O)O)NC(=O)[C@@H]2C[C@@H](Oc3ccncc3)CN2C1=O)OC1CCCC1 (stereo partly shown) | cell-free assay, competition with immobilised ligand | 1 µM | 94% |
